Data as given in ChEMBL document CHEMBL1122019, “Synthesis and enzymic activity of 6-carbethoxy- and 6-ethoxy-3,7-disubstituted-pyrazolo[1,5-a]pyrimidines and related derivatives as adenosine cyclic 3' ,5'-phosphate phosphodiesterase inhibitors” (1982).

What was measured:
Oryctolagus cuniculus [1] = species on record: Oryctolagus cuniculus; assay: Ratio of I50 of compound and I50 of theophylline for inhibition of cAMP phosphodiesterase isolated from rabbit lung
How it was run: (§1)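 Partially purified cAMP PDEs from beef heart, rabbit lung and rabbit kidney. Assay mixture in 0.5 mL: 25 μmol Tris-HCl pH 7.5, 5 μmol MgCl2, 10–75 μg enzyme protein, 350 pmol [3H]cAMP, and at least seven inhibitor concentrations (0.5 μM–5 mM). 5'-AMP formed measured at at least three time points (3–12 min) to confirm linear rates. I50 read graphically from % inhibition vs log concentration; α = I50 compound / I50 theophylline, with theophylline run in each experiment.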

Oryctolagus cuniculus [2] = species on record: Oryctolagus cuniculus; assay: Ratio of I50 of compound and I50 of theophylline for inhibition of cAMP phosphodiesterase isolated from rabbit kidney
Bos taurus = species on record: Bos taurus; assay: Relative inhibition of bovine heart cAMP phosphodiesterase compared to theophylline; how it was run: as §1
Sus scrofa [3] = species on record: Sus scrofa; assay: Inhibition of ADP-induced platelet aggregation at 100 ug/mL; type: functional
How it was run: (§2)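 Platelet-rich plasma from pig blood anticoagulated with sodium citrate (final 0.3 g/100 mL in blood), spun 500g for 20 min at 20 °C; about 2.0–8.0×10^8 platelets/mL, counted in duplicate. ADP-induced aggregation followed turbidimetrically at 600 nm with stirring (Born method). Criterion: 50% inhibition at ≤100 mcg/mL test compound, compared with adenosine as standard.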

Sus scrofa [4] = species on record: Sus scrofa; assay: Inhibition of ADP-induced platelet aggregation at 50 ug/mL; type: functional; how it was run: as §2
[5] = Inhibition of ADP-induced platelet aggregation at 100 ug/mL
Oryctolagus cuniculus [6] = species on record: Oryctolagus cuniculus; assay: Relative inhibition of rabbit lung cAMP Phosphodiesterase compared to theophylline (Insoluble)
Sus scrofa [7] = species on record: Sus scrofa; assay: Inhibition of ADP-induced platelet aggregation at 25 ug/mL; type: functional; how it was run: as §2
Oryctolagus cuniculus [8] = species on record: Oryctolagus cuniculus; assay: Relative inhibition of rabbit lung cAMP Phosphodiesterase compared to theophylline; how it was run: as §1
[9] = tested on: cAMP phosphodiesterase (Bos taurus); assay: Relative inhibition of beef heart cAMP phosphodiesterase compared to theophylline; settings: target entry is the homologue from another species

Row | SMILES | Ratio (Oryctolagus cuniculus [1]) | Ratio (Oryctolagus cuniculus [2]) | further results
1 | CCSc1cc(C)nc2c(CC)cnn12 | 8.9 |  | 
2 | CCOC(=O)c1cnc2ccnn2c1Cl | 0.6 | 0.6 | 
3 | CCCNc1cc(C)nc2c(CC)cnn12 | 9.4 |  | 
4 | CCNc1c(C(=O)OCC)cnc2ccnn12 | 4.3 | 5.2 | inhibition at 100 µg/mL (Sus scrofa [3]): 86%; inhibition at 50 µg/mL (Sus scrofa [4]): 42%
5 | CCCNc1c(OCC)cnc2c(CC)cnn12 | 3.7 | 3.4 | 
6 | CCOC(=O)c1cnc2ccnn2c1NCCO | 1.5 | 0.3 | inhibition at 100 µg/mL (Sus scrofa [3]): 92%; inhibition at 50 µg/mL (Sus scrofa [4]): 47%
7 | CCOC(=O)c1cnc2ccnn2c1SCC | 4.3 | 0.8 | 
8 | CCCOc1cc(C)nc2c(CC)cnn12 | 5.4 |  | 
9 | CCCCNc1cc(C)nc2c(Br)cnn12 | 1.5 |  | 
10 | Nc1ncnc2c1ncn2[C@@H]1O[C@H](CO)[C@@H](O)[C@H]1O [ADENOSINE] |  |  | inhibition at 100 µg/mL [5]: 64%
11 | COC(CNc1cc(C)nc2c(Br)cnn12)OC | 6.8 |  | 
12 | CCCNc1c(C(=O)OCC)cnc2ccnn12 | 5.9 | 13 | 
13 | CCCOc1c(OCC)cnc2c(CC)cnn12 | 1.6 | 1.3 | 
14 | CCOc1cnc2c(CC)cnn2c1NCCC(=O)O | 1 | 0.6 | 
15 | CCOC(=O)c1cnc2ccnn2c1NCC(=O)O | 1.7 | 1.2 | inhibition at 100 µg/mL (Sus scrofa [3]): 76%; inhibition at 50 µg/mL (Sus scrofa [4]): 67%
16 | CCOC(=O)c1cnc2c([N+](=O)[O-])cnn2c1N |  |  | Ratio (Oryctolagus cuniculus [6]): Insoluble
17 | CCOc1cc(C)nc2ccnn12 | 1.4 |  | 
18 | Cc1cc(NCCO)n2nccc2n1 | 0.5 |  | 
19 | CCOc1cnc2c(CC)cnn2c1NCC(=O)O | 0.7 | 0.4 | 
20 | CCOC(=O)c1cnc2ccnn2c1N(CC)CC | 1.8 | 2 | Ratio (Bos taurus): 2.3
21 | CCOC(=O)c1cnc2c(Br)cnn2c1N |  |  | inhibition at 100 µg/mL (Sus scrofa [3]): 68%; inhibition at 25 µg/mL (Sus scrofa [7]): 67%; Ratio (Oryctolagus cuniculus [6]): Insoluble
22 | CCCOc1c(C(=O)OCC)cnc2ccnn12 | 0.6 | 0.6 | 
23 | Cc1cc(NN)n2nccc2n1 | 1.5 |  | 
24 | Cc1cc(N2CCCCC2)n2nccc2n1 |  |  | Ratio (Oryctolagus cuniculus [8]): 2.4; Ratio [9]: 1.5
25 | CCOC(=O)c1cnc2ccnn2c1NN(C)C | 2 | 1.1 | 

Further lines, with some results ahead:

Row | Ratio (Oryctolagus cuniculus [1]) | Ratio (Oryctolagus cuniculus [2]) | SMILES | further results
26 | 3.6 | 3.2 | CCCNc1c(C(=O)OCC)cnc2c(CC)cnn12 | 
27 | 2.4 | 1.5 | CCOC(=O)c1cnc2c(Br)cnn2c1NCC(=O)O | Ratio (Bos taurus): 2.6
28 | 0.6 | 0.4 | CCOC(=O)c1cnc2c(C(=O)OCC)cnn2c1O | inhibition at 100 µg/mL (Sus scrofa [3]): 68%; inhibition at 50 µg/mL (Sus scrofa [4]): 23%
29 | 0.5 | 1 | CCOC(=O)c1cnc2c(Br)cnn2c1O | inhibition at 100 µg/mL (Sus scrofa [3]): 88%; inhibition at 50 µg/mL (Sus scrofa [4]): 34%
30 | 13 | 5.5 | CCOC(=O)c1cnc2c(CC)cnn2c1SCC | 
31 | 2 | 1 | CCOC(=O)c1cnc2ccnn2c1S | Ratio (Bos taurus): 1.2
32 | 6 | 7.2 | CCCNc1c(C(=O)OCC)cnc2c(Br)cnn12 | inhibition at 100 µg/mL (Sus scrofa [3]): 50%
33 | 6 | 6 | CCOC(=O)c1cnc2c(Br)cnn2c1N(CC)CC | Ratio (Bos taurus): 3.5
34 | 2.7 | 1.8 | CCCOc1c(C(=O)OCC)cnc2c(Br)cnn12 | 
35 | 3.7 | 1.4 | CCOC(=O)c1cnc2c(CC)cnn2c1NN(C)C | 
36 | 1.5 | 2 | CCOC(=O)c1cnc2c(C(=O)OCC)cnn2c1N | inhibition at 100 µg/mL (Sus scrofa [3]): 96%; inhibition at 50 µg/mL (Sus scrofa [4]): 47%; Ratio (Bos taurus): 0.7
37 | 0.9 | 1 | CCOC(=O)c1cnc2ccnn2c1N | inhibition at 100 µg/mL (Sus scrofa [3]): 94%; inhibition at 50 µg/mL (Sus scrofa [4]): 50%
38 | 4 | 8 | CCNc1c(C(=O)OCC)cnc2c(Br)cnn12 | inhibition at 100 µg/mL (Sus scrofa [3]): 77%
39 | 1.3 | 3.1 | CCOC(=O)c1cnc2c(Br)cnn2c1NCCO | inhibition at 100 µg/mL (Sus scrofa [3]): 72%
40 | 2.4 | 2.4 | CCCOc1c(C(=O)OCC)cnc2c(CC)cnn12 | 
